Assay results published in ChEMBL document CHEMBL1130342, “Synthesis and evaluation of 2-(arylamino)imidazoles as alpha 2-adrenergic agonists” (J Med Chem, 1997).

What was measured:
[1] = molecular target: T1, Alpha-2B adrenergic receptor (Rattus norvegicus, UniProt P19328); assay: Displacement of rauwolscine from rat Alpha-2B adrenergic receptor expressed in CHO cells; assay type: cell-based
T1 sequence (P19328 whole entry): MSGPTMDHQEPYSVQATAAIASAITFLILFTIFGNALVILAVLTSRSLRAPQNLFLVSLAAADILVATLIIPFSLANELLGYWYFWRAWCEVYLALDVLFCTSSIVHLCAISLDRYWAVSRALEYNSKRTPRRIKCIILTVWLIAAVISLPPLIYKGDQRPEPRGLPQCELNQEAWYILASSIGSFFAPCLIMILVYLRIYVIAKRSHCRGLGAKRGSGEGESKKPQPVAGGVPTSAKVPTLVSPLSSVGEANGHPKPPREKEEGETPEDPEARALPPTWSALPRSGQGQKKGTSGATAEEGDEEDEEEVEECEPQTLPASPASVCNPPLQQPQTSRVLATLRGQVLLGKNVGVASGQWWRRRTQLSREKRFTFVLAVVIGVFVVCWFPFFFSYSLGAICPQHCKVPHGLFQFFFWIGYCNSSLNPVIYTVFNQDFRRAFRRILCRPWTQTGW
Outline: (§1)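 Membranes of CHO cells expressing human α2A (CHO-C10), human α2C (CHO-C4) or rat α2B (CHO-RNG) receptor; competition against radiolabeled rauwolscine; affinity constants by nonlinear least-squares curve fitting; at least three separate determinations.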

[2] = molecular target: T2, Adrenergic receptor alpha-1 (Homo sapiens, UniProt P35348+P25100+P35368); assay: Displacement of prazosin from Alpha-1 adrenergic receptors of human cerebral cortex homogenate; assay type: tissue-based
T2 sequence (P35348 whole entry): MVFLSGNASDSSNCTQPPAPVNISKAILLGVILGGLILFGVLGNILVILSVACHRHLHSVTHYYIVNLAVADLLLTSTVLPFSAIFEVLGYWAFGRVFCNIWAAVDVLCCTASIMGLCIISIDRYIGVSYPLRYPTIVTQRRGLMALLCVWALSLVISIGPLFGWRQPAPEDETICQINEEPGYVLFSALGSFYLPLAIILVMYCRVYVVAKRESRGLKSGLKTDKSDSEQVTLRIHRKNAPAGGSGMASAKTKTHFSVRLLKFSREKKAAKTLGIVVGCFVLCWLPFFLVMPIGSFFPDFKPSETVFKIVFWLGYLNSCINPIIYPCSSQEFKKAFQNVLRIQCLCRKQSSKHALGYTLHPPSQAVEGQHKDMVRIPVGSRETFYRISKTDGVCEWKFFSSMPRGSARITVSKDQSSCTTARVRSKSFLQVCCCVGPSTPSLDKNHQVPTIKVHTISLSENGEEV
T2 sequence (P25100 whole entry): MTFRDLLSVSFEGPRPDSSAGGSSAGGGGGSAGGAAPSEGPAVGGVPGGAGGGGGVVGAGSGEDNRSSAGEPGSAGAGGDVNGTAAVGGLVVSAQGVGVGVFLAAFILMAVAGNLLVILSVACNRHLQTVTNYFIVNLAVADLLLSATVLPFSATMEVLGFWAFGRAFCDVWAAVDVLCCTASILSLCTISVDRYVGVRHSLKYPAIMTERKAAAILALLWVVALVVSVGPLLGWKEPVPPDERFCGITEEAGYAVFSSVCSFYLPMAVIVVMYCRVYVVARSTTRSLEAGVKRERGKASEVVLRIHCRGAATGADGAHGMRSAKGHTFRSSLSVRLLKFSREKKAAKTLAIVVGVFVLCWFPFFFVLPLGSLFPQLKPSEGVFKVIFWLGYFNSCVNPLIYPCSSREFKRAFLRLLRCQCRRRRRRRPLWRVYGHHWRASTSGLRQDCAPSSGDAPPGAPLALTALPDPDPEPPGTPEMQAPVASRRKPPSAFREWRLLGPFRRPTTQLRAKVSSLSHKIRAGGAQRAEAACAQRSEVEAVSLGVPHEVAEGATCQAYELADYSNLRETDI
T2 sequence (P35368 whole entry): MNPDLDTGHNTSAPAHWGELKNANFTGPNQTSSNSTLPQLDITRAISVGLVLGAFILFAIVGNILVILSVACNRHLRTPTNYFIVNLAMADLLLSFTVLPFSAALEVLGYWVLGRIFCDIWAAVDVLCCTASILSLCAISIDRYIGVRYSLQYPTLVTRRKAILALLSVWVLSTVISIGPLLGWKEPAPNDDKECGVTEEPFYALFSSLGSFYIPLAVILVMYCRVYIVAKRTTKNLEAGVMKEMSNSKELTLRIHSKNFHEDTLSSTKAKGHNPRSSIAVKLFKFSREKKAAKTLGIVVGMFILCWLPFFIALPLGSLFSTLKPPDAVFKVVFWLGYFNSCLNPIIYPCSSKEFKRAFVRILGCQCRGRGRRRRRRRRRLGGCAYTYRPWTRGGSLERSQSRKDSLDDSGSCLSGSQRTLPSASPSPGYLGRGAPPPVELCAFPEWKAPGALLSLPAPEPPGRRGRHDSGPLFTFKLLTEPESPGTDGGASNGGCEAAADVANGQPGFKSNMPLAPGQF
Outline: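 Membranes from human cerebral cortex, giving a mixed α1 subtype population; affinity from competition against radiolabeled prazosin; nonlinear least-squares curve fitting; at least three separate determinations.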

[3] = molecular target: T3, Alpha-2C adrenergic receptor (Homo sapiens, UniProt P18825); assay: Displacement of rauwolscine from human Alpha-2C adrenergic receptor expressed in CHO cells; assay type: cell-based; outline: as §1
T3 sequence (P18825 whole entry): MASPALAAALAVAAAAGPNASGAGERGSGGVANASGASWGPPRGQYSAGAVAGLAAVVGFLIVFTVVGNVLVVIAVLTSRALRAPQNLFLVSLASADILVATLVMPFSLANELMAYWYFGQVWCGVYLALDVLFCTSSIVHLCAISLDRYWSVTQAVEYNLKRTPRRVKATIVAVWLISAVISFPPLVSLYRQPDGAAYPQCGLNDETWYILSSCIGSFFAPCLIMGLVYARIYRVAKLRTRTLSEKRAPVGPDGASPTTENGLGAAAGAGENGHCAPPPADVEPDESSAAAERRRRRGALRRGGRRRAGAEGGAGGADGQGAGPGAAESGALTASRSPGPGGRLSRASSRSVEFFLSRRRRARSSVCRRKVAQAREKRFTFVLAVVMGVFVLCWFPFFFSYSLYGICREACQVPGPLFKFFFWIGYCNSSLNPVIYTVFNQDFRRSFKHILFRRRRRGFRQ

[4] = molecular target: T4, Alpha-2A adrenergic receptor (Homo sapiens, UniProt P08913); assay: Displacement of rauwolscine from human Alpha-2A adrenergic receptor expressed in CHO cells; assay type: cell-based; outline: as §1
T4 sequence (P08913 whole entry): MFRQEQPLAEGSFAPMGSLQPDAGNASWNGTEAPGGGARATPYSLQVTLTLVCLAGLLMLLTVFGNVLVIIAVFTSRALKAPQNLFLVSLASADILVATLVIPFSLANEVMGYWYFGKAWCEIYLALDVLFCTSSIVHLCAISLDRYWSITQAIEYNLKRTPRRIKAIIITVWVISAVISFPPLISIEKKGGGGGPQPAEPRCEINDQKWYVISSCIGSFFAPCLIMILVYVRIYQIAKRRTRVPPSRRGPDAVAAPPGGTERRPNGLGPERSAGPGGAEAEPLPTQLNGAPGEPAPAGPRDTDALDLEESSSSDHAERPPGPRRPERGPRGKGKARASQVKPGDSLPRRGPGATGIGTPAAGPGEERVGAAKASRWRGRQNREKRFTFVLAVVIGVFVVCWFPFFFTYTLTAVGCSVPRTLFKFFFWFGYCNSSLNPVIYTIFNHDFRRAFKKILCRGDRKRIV

[5] = molecular target: T5, Alpha-2B adrenergic receptor (Rattus norvegicus) (UniProt P19328); assay: Intrinsic activity relative to Norepinephrine at Alpha-2B adrenergic receptor from CHO-RNG cells; assay type: cell-based
T5 sequence (whole entry): T1 sequence (P19328 whole entry)
Outline: (§2)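 Functional agonist response measured by Cytosensor microphysiometry in CHO cells expressing α2A (CHO-C10) or rat α2B (CHO-RNG) adrenoceptor.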

[6] = molecular target: T6, Alpha-2A adrenergic receptor (Homo sapiens) (UniProt P08913); assay: Intrinsic activity relative to Norepinephrine at Alpha-2A adrenergic receptor from CHO-C10 cells; assay type: cell-based; outline: as §2
T6 sequence (whole entry): T4 sequence (P08913 whole entry)

[7] = molecular target: T7, Alpha-2C adrenergic receptor (Homo sapiens) (UniProt P18825); conditions: CHO-C4
T7 sequence (whole entry): T3 sequence (P18825 whole entry)

[8] = molecular target: T3, Alpha-2C adrenergic receptor; assay: Effective concentration at Alpha-2C adrenergic receptor from CHO-C4 cells; assay type: functional, cell-based
Outline: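 Functional agonist assay in CHO cells expressing the human α2C-adrenoceptor (CHO-C4). Responses were read on a Cytosensor microphysiometer.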

[9] = molecular target: T4, Alpha-2A adrenergic receptor; assay: Effective concentration at Alpha-2A adrenergic receptor from CHO-C10 cells; assay type: functional, cell-based; outline: as §2
[10] = molecular target: T1, Alpha-2B adrenergic receptor; assay: Effective Concentration at Alpha-2B adrenergic receptor from CHO-RNG cells; assay type: functional, cell-based; outline: as §2

Row | SMILES | Ki [1] [µM] | Ki [2] [µM] | Ki [3] [µM] | Ki [4] [µM] | IA [5] | IA [6] | IA [7] | EC50 [8] [µM] | EC50 [9] [µM] | EC50 [10] [µM]
1 | COc1ccc(Nc2ncc[nH]2)c(C)c1OC | 2.5 | 6.6 | 1.5 | 0.13 |  |  |  |  |  | 
2 | COc1ccc(Nc2ncc[nH]2)c(C)c1 |  | 8.4 |  |  |  |  |  |  |  | 
3 | Brc1ccccc1Nc1ncc[nH]1 | 1.5 | 11 |  | 0.21 |  |  |  |  |  | 
4 | Brc1c(NC2=NCCN2)ccc2nccnc12 [BRIMONIDINE] |  | 1.8 |  |  | 0.89 | 0.91 | 0.82 |  |  | 
5 | COc1cc(C)c(Nc2ncc[nH]2)cc1C(C)(C)C | 0.38 | 16 | 0.29 | 0.039 |  |  |  |  |  | 
6 | Clc1cccc(Cl)c1Nc1ncc[nH]1 |  | 6 | 1.1 |  |  |  |  |  |  | 
7 | Brc1c(Nc2ncc[nH]2)ccc2nccnc12 | > 10 | > 100 | > 10 |  |  |  |  |  |  | 
8 | c1c[nH]c(Nc2ccc3[nH]cnc3c2)n1 | 0.64 | 24 | 0.4 | 0.076 |  |  |  |  |  | 
9 | Cc1c(Nc2ncc[nH]2)ccc2c1NCCO2 | 0.421 | 16 |  | 0.006 | 0.88 | 0.49 | 0.64 | 0.11 | 0.124 | 0.47
10 | COc1c(C(C)(C)C)cc(C)c(Nc2ncc[nH]2)c1C |  | 4.2 |  |  | 0.65 |  |  | > 5 | > 5 | 1.1
11 | Cc1c(Nc2ncc[nH]2)ccc2nccnc12 | 1.2 | > 28 | 0.34 |  |  |  |  |  |  | 
12 | c1c[nH]c(Nc2ccc3nccnc3c2)n1 | 9.3 | > 100 | 8.8 | 3.1 |  |  |  |  |  | 
13 | Cc1c(Nc2ncc[nH]2)ccc2c1OCCO2 |  | 2.1 |  |  | 1 | 0.89 | 0.5 | 0.0066 | 0.0087 | 0.041
